This note sets out measurements from ChEMBL document CHEMBL5380775, “Visible-Light-Controlled Histone Deacetylase Inhibitors for Targeted Cancer Therapy” (J Med Chem, 2023).

A short description of series [1]: Stability of compound in DMSO assessed as half life at 25 to 50 uM in presence of illumination with 380 to 550 nm light. The conditions noted are these: dose 25-50 µM. Type of series: physicochemical. Put shortly:
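Solutions of 25–50 μM in DMSO illuminated 2 min at the cis-forming wavelength. Absorbance then followed at fixed intervals in the dark at room temperature, at the wavelength of largest isomer difference. Half-life from an exponential-decay fit.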

The subject of series [2] is HT-29. Nature of the series: Cytotoxicity against human HT-29 cells assessed as reduction in cell viability at 50 uM incubated for 48 hrs in presence of illumination with 550 nm light by MTS assay. Type of series: functional, cell-based. The method, boiled down: (§1)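 HT29 and MCF7 cells in DMEM with 10% FBS, seeded at 1 × 10⁴ cells/well; compound added 24 h later. Dark stocks heated to 60 or 80 °C; light stocks preilluminated 3 min at 380 or 550 nm. Tested at 50 μM, final DMSO 0.5%, for 48 h. MTS read 2 h at 37 °C, absorbance 490 nm; viability as % of nontreated cells.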
Background: Tetrazolium assays rely on reduction of a dye to a coloured formazan, in cell work by metabolically active cells.

Series [3] deals with KG-1. Description: Cytotoxicity against human KG-1 cells assessed as reduction in cell viability at 50 uM incubated for 48 hrs in presence of illumination with 550 nm light by celltiter glo assay. Type of series: functional, cell-based. Put shortly:
(§2)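 KG1 suspension cells grown in IMDM with 20% FBS, 1 × 10⁴ cells/well. Dark stocks heated to 60 or 80 °C; light stocks preilluminated 3 min at 380 or 550 nm. Exposure 50 μM for 48 h. CellTiter-Glo added, 10 min at room temperature, luminescence read; % of nontreated cells.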

The test system of series [4] is KG-1. Nature of the series: Cytotoxicity against human KG-1 cells assessed as reduction in cell viability at 50 uM incubated for 48 hrs in presence of illumination with 380 nm light by celltiter glo assay. The format is functional, cell-based. The method, boiled down: as §2
Background: ATP-based viability assays read luminescence as a measure of living cells.

Series [5] deals with Histone deacetylase (Homo sapiens) (UniProt Q13547+O15379+Q9UBN7+Q92769+Q9UQL6+Q8WUI4+Q9BY41+Q96DB2+P56524+Q9UKV0+Q969S8). Description: Inhibition of HDAC in human HeLa cells at 50 uM incubated for 3 hrs by fluorescence based analysis. Type of series: cell-based. Put shortly:
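Live-cell HDAC assay: HeLa in DMEM/10% FBS, 15 × 10³ cells/well, seeded 24 h before. Compound added at 50 μM final, either heat-relaxed to trans (60 or 80 °C, dark) or LED-illuminated 3 min. Boc-Lys(Ac)-AMC substrate at 100 μM final, 3 h at 37 °C. […] Fluorescence ex 380/em 460 nm. Activity as % of untreated cells after no-substrate blank subtraction.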

Series [6] relates to HeLa. Description: Anticancer activity against human HeLa cells assessed as inhibition of cell growth incubated for 48 hrs in dark by MTS assay. The format is functional, cell-based. The method, boiled down:
(§3)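 HeLa cells in DMEM with 10% FBS, seeded at 5 × 10³ cells/well 24 h before treatment. Dark stocks heated to 60 or 80 °C. Light stocks preilluminated 3 min at 380 nm (11 mW/cm²). Stocks diluted in DMEM to 20× final, final DMSO 0.5%. Exposure 24 or 48 h. MTS read 2 h at 37 °C, absorbance 490 nm; % of nontreated cells.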

In series [7] the test system is HT-29. Description: Cytotoxicity against human HT-29 cells assessed as reduction in cell viability at 50 uM incubated for 48 hrs in presence of illumination with 380 nm light by MTS assay. The format is functional, cell-based. Put shortly: as §1
The test system of series [8] is KG-1. Description: Cytotoxicity against human KG-1 cells assessed as reduction in cell viability at 50 uM incubated for 48 hrs in dark condition by celltiter glo assay. The format is functional, cell-based. The method, boiled down:
as §2

Series [9] concerns MCF7. Nature of the series: Cytotoxicity against human MCF7 cells assessed as reduction in cell viability at 50 uM incubated for 48 hrs in presence of illumination with 380 nm light by MTS assay. The format is functional, cell-based. The method, boiled down:
as §1

Series [10] concerns HT-29. Nature of the series: Cytotoxicity against human HT-29 cells assessed as reduction in cell viability at 50 uM incubated for 48 hrs in dark condition by MTS assay. Type of series: functional, cell-based. The method, boiled down:
as §1

The subject of series [11] is MCF7. Description: Cytotoxicity against human MCF7 cells assessed as reduction in cell viability at 50 uM incubated for 48 hrs in presence of illumination with 550 nm light by MTS assay. The format is functional, cell-based. Put shortly: as §1
In series [12] the test system is MCF7. Nature of the series: Cytotoxicity against human MCF7 cells assessed as reduction in cell viability at 50 uM incubated for 48 hrs in dark condition by MTS assay. Type of series: functional, cell-based. The method, boiled down:
as §1

Series [13] is described as follows: Stability of the compound assessed as half life in DMEM by HPLC analysis. Type of series: physicochemical. The method, boiled down: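 10 mM DMSO stock illuminated 2 min (LED array plate at maximum power, e.g. 380 nm at 11 mW/cm²), then diluted to 10 μM in DMEM with 0.1% DMSO. Kept at 37 °C in an incubator in the dark; samples taken at fixed intervals and analysed by HPLC. Cis thermal half-life obtained by fitting the decay to an exponential function.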

Series [14] has as its system HeLa. Description: Anticancer activity against human HeLa cells assessed as reduction in cell viability upto 100 uM incubated for 48 hrs in dark by MTS assay. The format is functional, cell-based. Put shortly:
as §3

Series [15] concerns HeLa. Description: Anticancer activity against human HeLa cells assessed as inhibition of cell growth incubated for 48 hrs in presence of illumination with 380 nm light by MTS assay. Type of series: functional, cell-based. The method, boiled down:
as §3

The target of series [16] is T1, Histone deacetylase 1 (Homo sapiens, UniProt Q13547). Description: Inhibition of human recombinant HDAC1 using Boc-Lys(Ac)-AMC as substrate incubated for 1 hrs in presence of illumination with 380 nm light by fluorescence based assay.
For series [17], the target named is T1, Histone deacetylase 1. Nature of the series: Inhibition of human recombinant HDAC1 using Boc-Lys(Ac)-AMC as substrate at 0.003 to 10 uM incubated for 1 hrs in dark by fluorescence based assay. The conditions noted are these: dose 0.003-10 µM. Put shortly:
(§4)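 Recombinant human HDAC1 at 8 ng/well with Boc-Lys(Ac)-AMC 15 μM in Tris buffer pH 8 with 0.1 mg/mL BSA. Compound 10 μM to 3 nM, 1 h at room temperature. Dark: stocks heated to 60 or 80 °C. Light: stocks preilluminated 3 min, then continuous 550 nm at 6 mW/cm². […] Fluorescence ex 380/em 460 nm, blank-subtracted.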

The target of series [18] is T1, Histone deacetylase 1. Nature of the series: Inhibition of human recombinant HDAC1 using Boc-Lys(Ac)-AMC as substrate incubated for 1 hrs in dark by fluorescence based assay.
Series [19] addresses T1, Histone deacetylase 1. Nature of the series: Inhibition of human recombinant HDAC1 using Boc-Lys(Ac)-AMC as substrate at 0.003 to 10 uM incubated for 1 hrs in presence of illumination with 550 nm light by fluorescence based assay. The note with it: dose 0.003-10 µM. Put shortly:
as §4

Series [20] has as its target T1, Histone deacetylase 1. Nature of the series: Inhibition of human recombinant HDAC1 using Boc-Lys(Ac)-AMC as substrate incubated for 1 hrs in presence of illumination with 550 nm light by fluorescence based assay.
Series [21] has as its target T1, Histone deacetylase 1. Description: Inhibition of human recombinant HDAC1 using Boc-Lys(Ac)-AMC as substrate incubated for 1 hrs in presence of illumination with 420 nm light by fluorescence based assay.
In series [22] the test system is HeLa. Description: Anticancer activity against human HeLa cells assessed as inhibition of cell growth incubated for 24 hrs in dark condition by MTS assay. Type of series: functional, cell-based. The method, boiled down:
as §3

A short description of series [23]: Stability of the compound assessed as half life in buffer. The format is physicochemical.
The mark [24] stands for this setting: in the assay text read “380 nm light” for “550 nm light”.

Calls of active or inactive are those of the source. The rule behind the calls is not given here.

T1 sequence (Q13547 whole entry): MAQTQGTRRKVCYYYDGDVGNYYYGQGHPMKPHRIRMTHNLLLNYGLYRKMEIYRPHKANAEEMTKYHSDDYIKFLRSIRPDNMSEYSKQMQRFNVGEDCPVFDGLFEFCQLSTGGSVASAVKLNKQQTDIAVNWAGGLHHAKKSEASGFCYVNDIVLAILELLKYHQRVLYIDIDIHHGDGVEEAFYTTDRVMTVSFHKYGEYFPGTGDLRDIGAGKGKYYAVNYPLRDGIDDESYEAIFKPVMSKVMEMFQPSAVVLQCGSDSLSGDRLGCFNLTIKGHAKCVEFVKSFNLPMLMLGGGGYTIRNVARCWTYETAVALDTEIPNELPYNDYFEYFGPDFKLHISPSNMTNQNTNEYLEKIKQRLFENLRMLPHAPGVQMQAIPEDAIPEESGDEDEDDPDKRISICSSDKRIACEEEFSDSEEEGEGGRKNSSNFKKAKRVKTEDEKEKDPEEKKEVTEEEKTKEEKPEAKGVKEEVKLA

As for `CN(C)c1ccc(/N=N/c2ccc(C(=O)Nc3ccccc3N)cc2)cc1`, in series [1], the half-life at up to 50 µM is 0.0717 h.
For the compound `COc1cc(F)c(/N=N/c2c(F)cc(/C=C/C(=O)Nc3ccccc3N)cc2Cl)c(Cl)c1`, the result in series [2], in series [3], in [4], in series [7], in [9] and in [11] was Active. For the same compound, the inhibition entry in series [5] was “Active”. Besides, in [6], the inhibition result is “inactive”. The outcome in series [8], in series [10] and in [12] was inactive. The half-life at up to 50 µM in series [1] was 178 h.
As to `COc1cc(F)c(/N=N/c2c(F)cc(/C=C/C(=O)NO)cc2F)c(F)c1`, in series [1], the half-life at up to 50 µM was 218 h.
For `COc1ccc(/N=N/c2ccc(/C=C/C(=O)Nc3ccccc3N)cc2)cc1`, the result in series [2] (setting [24]), in series [3], in series [4], in [7], in [9] and in series [11] was Active. Besides, in series [13], the half-life was determined as 0.667 h. In addition, the inhibition result in series [5] is “Active”. For the same compound, the outcome in [14], in series [8], in [10] and in series [12] was inactive. The half-life at up to 50 µM in series [1] is 3.1 h.
Regarding `COc1ccc(/N=N/c2ccc(C(=O)NO)cc2)cc1`, the half-life at up to 50 µM in series [1] is 18.7 h.
Consider `COc1ccc(/N=N/c2ccc(/C=C/C(=O)Nc3ccccc3N)cc2Cl)c(Cl)c1`, for which the inhibition entry in [15] and in series [6] was “inactive” throughout. Besides, the half-life at up to 50 µM in series [1] is 4.3 h.
`COc1ccc(/N=N/c2ccc(/C=C/C(=O)Nc3ccccc3N)cc2F)c(F)c1`: the inhibition entry in series [15] and in [6] was “inactive” each time. For the same compound, the half-life at up to 50 µM in series [1] was 9.9 h. In addition, the IC50 in series [16] worked out at 460 nM.
In the case of `COc1cc(Cl)c(/N=N/c2c(Cl)cc(C(=O)Nc3ccccc3N)cc2Cl)c(Cl)c1`, the inhibition result in series [17], in series [18], in series [19] and in series [20] was “inactive” each time. The half-life at up to 50 µM in [1] is 8.3 h.
Consider `CN(C)c1cc(F)c(/N=N/c2c(F)cc(/C=C/C(=O)Nc3ccccc3N)cc2F)c(F)c1`, for which, in [17], the inhibition result was “inactive”. Moreover, the half-life at up to 50 µM in series [1] was 5.4 h. For the same compound, the IC50 in [21] amounted to 1200 nM.
Regarding `COc1ccc(/N=N/c2ccc(/C=C/C(=O)Nc3cc(-c4cccs4)ccc3N)cc2)cc1`, the result in [2] (setting [24]), in series [3], in [4], in series [7], in series [9] and in series [11] was Active. Further, the inhibition entry in series [22] is “inactive”. The inhibition result in series [5] was “Active”. The outcome in series [14], in series [8], in series [10] and in [12] was inactive. Besides, the half-life at up to 50 µM in [1] was 4.5 h.
On to `COc1ccc(/N=N/c2ccc(C(=O)Nc3ccccc3N)cc2)cc1`, for which the inhibition entry in [6] is “inactive”. The half-life at up to 50 µM in series [1] was 20.8 h.
`COc1ccc(/N=N/c2ccc(/C=C/C(=O)NO)cc2)cc1`: in [23], the half-life is 2.7 h. Besides, the half-life at up to 50 µM in series [1] was 2.7 h.
Regarding `CN(C)c1cc(Cl)c(/N=N/c2c(Cl)cc(/C=C/C(=O)Nc3ccccc3N)cc2Cl)c(Cl)c1`, the half-life at up to 50 µM in series [1] was found to be 0.135 h. In addition, in series [21], the IC50 amounted to 5000 nM.
Regarding `COc1cc(F)c(/N=N/c2c(F)cc(/C=C/C(=O)Nc3ccccc3N)cc2F)c(F)c1`, the outcome in series [2], in series [3], in series [4], in series [7], in series [9] and in series [11] was Active. In addition, the inhibition entry in series [5] is “Active”. For the same compound, in [6], the inhibition entry is “inactive”. Besides, the outcome in series [8], in series [10] and in series [12] was inactive. Besides, in [1], the half-life at up to 50 µM was 223 h.
For the compound `COc1cc(Cl)c(/N=N/c2c(Cl)cc(/C=C/C(=O)Nc3ccccc3N)cc2Cl)c(Cl)c1`, in series [17], the inhibition entry is “inactive”. The half-life at up to 50 µM in series [1] was 13.8 h.
As for `COc1cc(F)c(/N=N/c2c(F)cc(C(=O)Nc3ccccc3N)cc2F)c(F)c1`, the result in series [2], in [3], in [4], in series [7], in series [9] and in series [11] was Active. Besides, the half-life in series [13] was 113 h. Moreover, the inhibition entry in series [5] is “Active”. The result in series [8], in [10] and in [12] was inactive. Moreover, the half-life at up to 50 µM in series [1] is 1010 h.
Turning to `COc1ccc(/N=N/c2ccc(CCC(=O)Nc3ccccc3N)cc2)cc1`, in series [15], the result was inactive. Further, the inhibition entry in series [6] was “inactive”. For the same compound, the half-life at up to 50 µM in series [1] was 20.1 h.

For orientation: half-life means the time in which the quantity being followed falls by half. The IC50 is the point on the concentration scale where inhibition reaches its midpoint.
